The values that follow come from ChEMBL document CHEMBL1938385, “Identification of Trypanosoma brucei leucyl-tRNA synthetase inhibitors by pharmacophore- and docking-based virtual screening and synthesis” (Bioorg Med Chem, 2012).

Assay [1] in a line: Inhibition of Trypanosoma brucei LeuRS preincubated for 20 mins prior to reaction initiation by aminoacylation assay. In outline: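 Enzyme, compound, tRNA and 0.003 mCi/mL [¹⁴C]-leucine were incubated 20 min at 37 °C, then 4 mM ATP was added to start the reaction. Precipitated [¹⁴C]-Leu-tRNA^Leu on dried filter paper was measured by scintillation counting.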
Assay [2] is described as follows: Inhibition of Staphylococcus aureus LeuRS.
Assay [3] is described as follows: Inhibition of human LeuRS.
Assay [4] is described as follows: Inhibition of Escherichia coli LeuRS.

Broadly, the IC50 is the concentration that gives 50% inhibition. Low values mean higher potency, high ones lower potency.

Where only a bound is given, the exact number is not on record here.

Consider `COc1ccc(C(=O)C2=C(O)C(=O)N(CCc3c[nH]c4ccccc34)C2c2ccc(C(C)C)cc2)cc1` (stereo unspecified), for which, in assay [1], half-maximal inhibition (IC50) required 90.5 µM.
In assay [1], `COc1ccc(C(=O)C2=C(O)C(=O)N(CCc3c[nH]c4ccccc34)C2c2cccc(F)c2)cc1` (stereo unspecified) yielded an IC50 of 170 µM.
Same read-out and setting: under `COc1ccc(C(=O)C2=C(O)C(=O)N(CCc3c[nH]c4ccccc34)C2c2ccccc2F)cc1` (stereo unspecified) stands 269 µM.
Regarding `COc1ccc(C(=O)C2=C(O)C(=O)N(CCc3c[nH]c4ccccc34)C2c2ccc(F)cc2)cc1` (stereo unspecified), in assay [1], the half-maximal inhibitory concentration (IC50) is 64.7 µM.
Same read-out and setting: for `COc1ccc(C(=O)C2=C(O)C(=O)N(CCc3c[nH]c4ccccc34)C2c2ccccc2Cl)cc1` (stereo unspecified) the value was 125 µM; for `COc1ccc(C(=O)C2=C(O)C(=O)N(CCc3c[nH]c4ccccc34)C2c2ccc(Cl)cc2)cc1` (stereo unspecified), 86.9 µM; for `COc1ccc(C(=O)C2=C(O)C(=O)N(CCc3c[nH]c4ccccc34)C2c2ccccc2)cc1` (stereo unspecified), 260 µM.
`COc1ccc(C(=O)C2=C(O)C(=O)N(CCc3c[nH]c4ccccc34)C2c2ccc(C)cc2)cc1` (stereo unspecified): it took 117 µM to reach half-maximal inhibition in assay [1] (IC50).
With `CCc1ccc(C2C(C(=O)c3ccc(OC)cc3)=C(O)C(=O)N2CCc2c[nH]c3ccccc23)cc1` (stereo unspecified), the half-maximal inhibitory concentration (IC50) in assay [1] amounted to 71.4 µM.
Compound `COc1ccc(C(=O)C2=C(O)C(=O)N(CCc3c[nH]c4ccccc34)C2c2ccc(OC)cc2)cc1` (stereo unspecified) showed an IC50 in assay [1] of 334 µM.
In turn, `COc1ccc(C(=O)C2=C(O)C(=O)N(CCc3c[nH]c4ccccc34)C2c2ccccc2OC)cc1` (stereo unspecified) had a half-inhibitory concentration (IC50) in assay [1] of 190 µM.
The compound `COc1ccccc1C1C(C(=O)c2ccc(Cl)cc2)=C(O)C(=O)N1CCc1c[nH]c2ccccc12` (stereo unspecified) returned a half-inhibitory concentration (IC50) in assay [1] of 107 µM.
In assay [1], `O=C(C1=C(O)C(=O)N(CCc2c[nH]c3ccccc23)C1c1cccc(O)c1)c1ccc(Cl)cc1` (stereo unspecified) showed an IC50 of 588 µM.
`O=C(C1=C(O)C(=O)N(CCc2c[nH]c3ccccc23)C1c1ccc(Cl)cc1)c1ccc(F)cc1` (stereo unspecified) gave an IC50 in assay [1] above 1000 µM.
For the compound `O=C(C1=C(O)C(=O)N(CCc2c[nH]c3ccccc23)C1c1ccccc1)c1ccc(F)cc1` (stereo unspecified), the 50% inhibitory concentration (IC50) in assay [1] was above 1000 µM.
As for `O=C(C1=C(O)C(=O)N(CCc2c[nH]c3ccccc23)C1c1cccc(F)c1)c1ccccc1` (stereo unspecified), in assay [1], the IC50 was above 1000 µM.
`CCc1ccc(C2C(C(=O)c3ccc(OC)cc3)=C(O)C(=O)N2CCCNC(=O)OC(C)(C)C)cc1` (stereo unspecified): it took 269 µM to reach half-maximal inhibition in assay [1] (IC50).
Turning to `CCc1ccc(C2C(C(=O)c3ccc(OC)cc3)=C(O)C(=O)N2c2ccc(CNC(=O)OC(C)(C)C)cc2)cc1` (stereo unspecified), in assay [1], inhibition was half-maximal at 102 µM (IC50).
In turn, `CCc1ccc(C2C(C(=O)c3ccc(OC)cc3)=C(O)C(=O)N2CCCNC(=O)CC(C)C)cc1` (stereo unspecified) showed a 50% inhibitory concentration (IC50) in assay [1] above 1000 µM.
Same read-out and setting: under `CCc1ccc(C2C(C(=O)c3ccc(OC)cc3)=C(O)C(=O)N2Cc2ccc3c(c2)OCO3)cc1` (stereo unspecified) stands 174 µM; under `CCc1ccc(C2C(C(=O)c3ccc(OC)cc3)=C(O)C(=O)N2Cc2ccc(C(=O)O)cc2)cc1` (stereo unspecified), 656 µM; under `CCc1ccc(C2C(C(=O)c3ccc(OC)cc3)=C(O)C(=O)N2CCCn2ccnc2)cc1` (stereo unspecified), 716 µM.
In the case of `CCc1ccc(C2C(C(=O)c3ccc(OC)cc3)=C(O)C(=O)N2CCCN)cc1` (stereo unspecified), the concentration for half-maximal inhibition (IC50) in assay [1] is above 1000 µM.
In the case of `CCc1ccc(C2C(C(=O)c3ccc(OC)cc3)=C(O)C(=O)N2c2ccc(CN)cc2)cc1` (stereo unspecified), in assay [1], the IC50 was above 1000 µM.
Consider `COc1ccc(C(=O)C2=C(O)C(=O)N(CCc3c[nH]c4ccccc34)C2c2ccc(C(F)(F)F)cc2)cc1` (stereo unspecified), for which the IC50 in assay [1] amounted to 68.1 µM.
Regarding `COc1ccc(C(=O)C2=C(O)C(=O)N(CCc3c[nH]c4ccccc34)C2c2ccc(C(C)(C)C)cc2)cc1` (stereo unspecified), half-maximal inhibition in assay [1] (IC50) was put at 94.5 µM.
The same measure, in the same setting: under `CCCCc1ccc(C2C(C(=O)c3ccc(OC)cc3)=C(O)C(=O)N2CCc2c[nH]c3ccccc23)cc1` (stereo unspecified) stands 43.9 µM; under `COc1ccc(C(=O)C2=C(O)C(=O)N(CCc3c[nH]c4ccccc34)C2c2ccc(CC(C)C)cc2)cc1` (stereo unspecified), 31.9 µM.
Turning to `COc1ccc(C(=O)C2=C(O)C(=O)N(CCc3c[nH]c4ccccc34)C2c2ccc(-c3ccccc3)cc2)cc1` (stereo unspecified), in assay [1], the half-inhibitory concentration (IC50) was 43.1 µM.
The compound `COc1ccc(C(=O)C2=C(O)C(=O)N(CCc3c[nH]c4ccccc34)C2c2ccc3ccccc3c2)cc1` (stereo unspecified) had an IC50 in assay [1] of 85.5 µM.
Compound `COc1ccc(C(=O)C2=C(O)C(=O)N(CCc3c[nH]c4ccccc34)C2c2ccc(F)cc2Br)cc1` (stereo unspecified) displayed an IC50 in assay [1] of 110 µM.
Turning to `CCCCCC1C(C(=O)c2ccc(OC)cc2)=C(O)C(=O)N1CCc1c[nH]c2ccccc12` (stereo unspecified), half-maximal inhibition in assay [1] (IC50) required 111 µM.
For the compound `CC(C)Cc1ccc(C2C(C(=O)c3ccc(Cl)cc3)=C(O)C(=O)N2CCc2c[nH]c3ccccc23)cc1` (stereo unspecified), the half-inhibitory concentration (IC50) in assay [1] was 41 µM.
The same measure, in the same setting: under `CC(C)Cc1ccc(C2C(C(=O)c3ccc(F)cc3F)=C(O)C(=O)N2CCc2c[nH]c3ccccc23)cc1` (stereo unspecified) stands 175 µM; under `CCc1ccc(C2C(C(=O)c3cccc4ccccc34)=C(O)C(=O)N2CCc2c[nH]c3ccccc23)cc1` (stereo unspecified), 80 µM.
As to `CC[C@H](C)[C@H](N)C(=O)NS(=O)(=O)OC[C@H]1O[C@@H](c2nc(-c3ccccc3)ns2)[C@H](O)[C@@H]1O`, the IC50 in assay [2] is above 20 µM; in assay [3], 200 µM; in assay [4] it was 1 µM.
The corresponding values for `CC(C)C[C@H](N)C(=O)NS(=O)(=O)OC[C@H]1O[C@@H](c2nc(-c3ccc(Oc4ccccc4)cc3)ns2)[C@H](O)[C@@H]1O` are 0.054 µM, 0.6 µM and 0.0016 µM.
For `CC(C)C[C@H](N)C(=O)NS(=O)(=O)OC[C@H]1O[C@@H](c2nc(CCc3cccc(Oc4ccccc4)c3)ns2)[C@H](O)[C@@H]1O`, the values for the IC50 in assay [2], in assay [3] and in assay [4] were 0.1 µM, 1.15 µM and 0.006 µM, respectively.
As to `CC(C)C[C@H](N)C(=O)NS(=O)(=O)OC[C@H]1O[C@@H](c2nc(CCc3ccccc3)ns2)[C@H](O)[C@@H]1O`, the concentration for half-maximal inhibition (IC50) in assay [2] was 0.09 µM; in assay [3], 0.73 µM; in assay [4], below 0.002 µM.
`CC[C@H](C)[C@H](N)C(=O)NS(=O)(=O)OCc1oc(-c2nc(-c3ccccc3)cs2)c(O)c1O`: the IC50 came to 0.6 µM in assay [3] and 0.0016 µM in assay [4].
Regarding `CC[C@H](C)[C@H](N)C(=O)NS(=O)(=O)CC(=O)O[C@H]1CC[C@H]2C(C(N)=O)=CN(C)C[C@@H]12`, the IC50 in assay [2] stood at 0.42 µM.
Regarding `CC[C@H](C)[C@H](N)C(=O)NS(=O)(=O)CC(=O)N[C@]1(C(=O)OC)[C@@H]2CN(C)C=C(C(N)=O)[C@@H]2C[C@@H]1O`, in assay [2], half-maximal inhibition (IC50) was put at 186 µM.
